Published values of several laboratories.
Each line is one published result; the experiments were not run side by side.
Target: Mitogen-activated protein kinase kinase kinase kinase 3 (MAP4K3, Homo sapiens, UniProt Q8IVH8)
Residues used in one study (Q8IVH8 1-894): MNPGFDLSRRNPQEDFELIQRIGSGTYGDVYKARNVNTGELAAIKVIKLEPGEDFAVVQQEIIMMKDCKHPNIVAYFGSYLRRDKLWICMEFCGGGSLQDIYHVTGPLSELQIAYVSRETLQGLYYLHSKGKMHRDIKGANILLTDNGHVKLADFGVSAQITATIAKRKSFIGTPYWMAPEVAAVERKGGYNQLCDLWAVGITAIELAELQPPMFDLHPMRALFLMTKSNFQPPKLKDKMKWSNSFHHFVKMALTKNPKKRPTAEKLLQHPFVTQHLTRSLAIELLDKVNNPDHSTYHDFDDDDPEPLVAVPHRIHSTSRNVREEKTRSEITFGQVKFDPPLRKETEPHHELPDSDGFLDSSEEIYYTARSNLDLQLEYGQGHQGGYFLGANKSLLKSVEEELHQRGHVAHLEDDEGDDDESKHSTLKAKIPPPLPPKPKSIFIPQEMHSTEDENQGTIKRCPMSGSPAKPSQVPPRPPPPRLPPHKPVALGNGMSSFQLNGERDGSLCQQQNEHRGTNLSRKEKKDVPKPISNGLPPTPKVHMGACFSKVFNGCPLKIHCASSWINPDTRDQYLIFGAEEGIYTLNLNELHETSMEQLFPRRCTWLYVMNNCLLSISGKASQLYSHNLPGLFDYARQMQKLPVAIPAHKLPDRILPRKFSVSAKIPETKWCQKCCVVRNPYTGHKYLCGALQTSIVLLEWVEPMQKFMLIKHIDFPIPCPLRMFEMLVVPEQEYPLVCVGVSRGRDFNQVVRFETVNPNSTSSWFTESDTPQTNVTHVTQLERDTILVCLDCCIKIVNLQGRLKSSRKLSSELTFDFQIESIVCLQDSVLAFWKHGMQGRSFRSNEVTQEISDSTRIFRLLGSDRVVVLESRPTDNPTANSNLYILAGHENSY

Structure (SMILES)	effect on	mode	technique	tested at	measurement	result
FC(F)(F)Oc1cccc(-c2cnc3ccc(-c4ccncc4)nn23)c1	enzyme activity	inhibitor	radiometric	1 µM	activity vs control	54%
CNC(=O)c1ccc(Nc2ncc(C(F)(F)F)c(NCc3nccnc3N(C)S(C)(=O)=O)n2)cc1	cell-free assay		competition with immobilised ligand	0.1 µM	remaining binding	95%
COc1cc(Cl)c(C(=O)N[C@@H](CN[C@H]2CC[C@@H](N)CC2)Cc2ccc(C#N)cc2)cc1-c1ccc(CN[C@H](C)c2ccc(C)cc2)o1	enzyme activity	inhibitor		1 µM	remaining activity	98%
CCCCNc1ncc2c(-c3ccc(F)cc3)nn(C[C@H]3CC[C@H](N)CC3)c2n1	target engagement in cells	inhibitor	chemoproteomics	20 mM	inhibition	44.6%
CN1CC(Oc2cnc(C#N)cc2-c2ccn3nc(NC(=O)C4CC4)cc3c2)C1	enzyme activity	inhibitor		1 µM	inhibition	-4%
CC(=O)c1c(NS(C)(=O)=O)c2cc(-c3ccc(Cl)cc3)c(-c3ccc(Cl)cc3Cl)nc2n(C)c1=O	cell-free assay		competition with immobilised ligand	1 µM	remaining binding	99%
O=C(Nc1cnn(-c2csc(C(=O)NC3COC3)c2)c1)Nc1c(F)cccc1Cl	enzyme activity	inhibitor		5 µM	remaining activity	100%
Nc1ncnc2occ(-c3ccc(NC(=O)Nc4cc(C(F)(F)F)ccc4F)cc3)c12	cell-free assay	inhibitor		20 µM	remaining signal	0.8%
Cc1sc(C(=O)NC2COC2)cc1-n1cc(NC(=O)Nc2c(F)cccc2Cl)cn1	enzyme activity	inhibitor		10 µM	remaining activity	118%
Cc1ccc(C(=O)Nc2ccc(CN3CCN(C)CC3)c(C(F)(F)F)c2)cc1C#Cc1cnc2cccnn12	enzyme activity	inhibitor		23.5 nM	remaining activity	89%
COc1cc(Nc2cnc(C#N)c(O[C@H](C)CN(C)C)n2)ncc1-c1cnn(C)c1	enzyme activity	inhibitor	radiometric	1 µM	remaining activity	45%
c1ccc(CNc2nc(N3CCOc4ccccc43)nc3c2CCCC3)cc1	target engagement in cells	inhibitor	chemoproteomics	20 mM	inhibition	3.3%
Cc1ccc(C(=O)NCc2ccsc2)cc1C#Cc1cn(C(C)C)c2ncnc(N)c12	enzyme activity	inhibitor		1 µM	activity vs control	54%
COc1cc(/C=C/C(=O)CC(=O)/C=C/c2ccc(O)c(OC)c2)ccc1O	enzyme activity	inhibitor		1 µM	activity vs control	87%
CCCCN(CCCC)C(=O)CN1C[C@H](c2cc(OC)c3c(c2)OCO3)[C@@H](C(=O)O)[C@@H]1CC(C)(C)CCC	cell-free assay		competition with immobilised ligand	1 µM	remaining binding	100%
